From ChEMBL document CHEMBL1155769 (Antimicrob Agents Chemother, 2007) come the findings set out here.

The source made the active and inactive calls. No cut-off for these calls is given here.

Series [1] is described as follows: Binding affinity to heme in HEPES buffer at pH 7.4 upto 20 uM after 30 mins by Jobs plot. In a few lines:
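Continuous-variation (Job's) method: drug and heme mixed in 40% DMSO buffered with 20 mM HEPES, pH 7.4, at a constant combined final concentration of 10 µM. Mixtures were held 30 min at room temperature (25°C). Differential absorbance at 400 nm was taken as the mixture absorbance minus the summed heme and drug absorbances. Three independent experiments, mean ± SEM.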

A short description of series [2]: Toxicity against human erythrocytes assessed as heme-induced hemolysis up to 30 uM in absence of heme. In kind it is cell-based. The conditions noted are these: erythrocyte. In outline:
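Fresh heparinized human donor erythrocytes, washed six times in PBS, pH 7.4, used as a 0.5% suspension. Drugs up to 30 µM without heme were tested. Hemolysis was followed by turbidity at 630 nm, with a cells-only well taken as 0% hemolysis.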

The nature of series [3]: Toxicity against human erythrocytes assessed as potentiation of heme-induced hemolysis at 10 uM in presence of heme. In kind it is cell-based. The conditions noted are these: erythrocyte. In a few lines: (§1)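 Washed fresh human erythrocytes (0.5% in PBS, pH 7.4) were used. Heme, either 0–20 µM with 10 µM drug or 10 µM with various drug concentrations, was preincubated 10 min in PBS, then cells were added. Plates were shaken 2 h at 37°C and read at 630 nm. Percent hemolysis was calculated relative to a cells-only control. Error bars are SD.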

The subject of another series is Plasmodium falciparum. In words: Antimalarial activity against chloroquine-sensitive Plasmodium falciparum D6 infected in human erythrocytes after 48 hrs. In kind it is functional, organism-based. The conditions noted are these: D6, 48 h. In outline:
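Human erythrocytes infected with chloroquine-sensitive P. falciparum clone D6, mainly rings, at 4% parasitemia and 5% hematocrit. Cultured in RPMI 1640 with 10% human AB serum, with serial drug dilutions in triplicate. Incubated 48 h at 37°C in a candle jar. Parasitized cells per 10,000 counted on Giemsa-stained thin smears. Inhibition vs drug-free control was plotted, and IC50 (µM) read graphically.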

Series [4] is described as follows: Inhibition of beta-hematin formation after 16 hrs.
Series [5] in a line: Binding affinity to heme in phosphate buffer at pH 7.4 by Hills plot.
Series [6] can be described thus: Binding affinity to heme in HEPES buffer at pH 7.4 upto 60 uM after 30 mins by Jobs plot.
The nature of series [7]: Binding affinity to heme in HEPES buffer at pH 7.4 after 30 mins by Jobs plot. In outline:
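Continuous-variation (Job's) plot: drug–heme mixtures in 40% DMSO buffered with 20 mM HEPES, pH 7.4, total heme plus drug held at 10 µM. Incubated 30 min at room temperature (25°C). Differential absorbance at 400 nm was taken as mixture minus summed heme and drug absorbance. Mean ± SEM of three independent experiments.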

A short description of series [8]: Toxicity against human erythrocytes assessed as potentiation of heme-induced hemolysis in presence of variable concentration of heme. In kind it is cell-based. The conditions noted are these: erythrocyte. In outline:
as §1

With `CCN(CC)CCCC(C)Nc1ccnc2cc(Cl)ccc12` (centres undefined) [CHLOROQUINE], in series [1], the result was Active. The Activity result in series [2] is listed as “Not Active”; in series [3], “Dose-dependent effect”.

Broadly, the IC50 is the point on the concentration scale where inhibition reaches its midpoint. Turning to `COc1cc(NC(C)CCCN)c2nc(C(C)(C)C)ccc2c1` (centres undefined), the results for the 50% inhibitory concentration (IC50) (in the series on Plasmodium falciparum; in [4]) were 100 nM and 2900 nM, respectively. Further, the results for the Activity result in [2] and in series [3] were “Not Active” and “Dose-dependent effect”, respectively. In addition, in series [5], the Ka worked out at 0.61 ×10⁵ /M. Also, the outcome in series [6] was Active.

On to `COc1cc(NC(C)CCCN)c2ncccc2c1` (centres undefined) [PRIMAQUINE], for which the result in series [7] and in series [5] was inactive. The Activity entry in series [8], in series [2] and in [3] was “Not Active” throughout.
